SIAE inh: human SIAE inhibition, primary screen; Q9HAT2; SIAE FP-Rh probe binding, fluorescence polarization; 0.69% of 370,000 active; inhibition, % at 9.66 µM;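 active means inhibition above a cutoff: mean of compounds within the control limits plus 3 SD of those, cut at about 17% in these data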
PRMT1 FP inh: PRMT1 (human) inhibition, primary screen | Q99873 | recombinant PRMT1, activity-based probe fluorescence polarization | inhibition, % at 2.79 µM | 1.3% of 370,000 active;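 active means inhibition above about 21% made by adding two undisclosed values, limit read from the data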
TCR CD3 inh: blocks the human TCR-CD3 interaction. AID 651800. inhibition, % at 9.4 µM. TAMRA-labeled TCR probe fluorescence, biochemical. 0.37% of 360,000 active;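 further: recombinant mutant TCR 2C K166C tagged with TAMRA read by polarization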
HTRA1 inh: HTRA1 (human) protease inhibition | inhibition, % at 5.96 µM | recombinant HTRA1, FP-rhodamine activity-based probe, fluorescence polarization | Q92743 | 0.5% of 340,000 active | AID 504803; in the data active means inhibition above about 36%
Target sequence (Q92743 whole entry, looked up): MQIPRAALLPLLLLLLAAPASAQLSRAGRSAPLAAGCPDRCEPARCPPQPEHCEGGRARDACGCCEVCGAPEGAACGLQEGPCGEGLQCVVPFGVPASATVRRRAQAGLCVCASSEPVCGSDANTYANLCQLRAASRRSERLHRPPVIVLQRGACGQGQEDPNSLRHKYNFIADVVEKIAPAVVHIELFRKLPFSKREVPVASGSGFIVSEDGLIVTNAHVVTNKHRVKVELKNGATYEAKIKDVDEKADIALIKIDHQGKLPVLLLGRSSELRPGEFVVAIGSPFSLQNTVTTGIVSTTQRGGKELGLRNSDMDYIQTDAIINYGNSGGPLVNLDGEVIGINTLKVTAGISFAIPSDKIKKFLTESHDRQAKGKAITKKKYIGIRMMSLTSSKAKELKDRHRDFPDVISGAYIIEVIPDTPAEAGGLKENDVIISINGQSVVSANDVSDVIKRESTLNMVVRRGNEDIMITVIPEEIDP
ABHD4 inh: inhibitors of mouse ABHD4. Q8VD66. purified mABHD4, FP-Rh probe fluorescence polarization. inhibition, % at 8.92 µM. 0.54% of 370,000 active. AID 720543;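 active means inhibition exceeding the mean over every tested compound plus 3 SD, cut at about 30% in these data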
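Assay system: mouse ABHD4 enzyme, wild type / Also added: fluorescent activity-based probe FP-Rh / Doses: single nominal dose of 8.92 µM, 0.89% DMSO final / Timing: 45 min compound pre-incubation plus 60 min probe step, 25 °C / Signal: FP readout, ex 525 nm / em 598 nm / Control set: S159A mutant/DMSO as 100%, compound-well median as 0%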
BSA probe FL: interferes with TAMRA-BSA probe, flagging TCR-CD3 hits; inhibition, % at 9.4 µM; TAMRA-labeled BSA probe fluorescence counterscreen; shares compounds with TCR CD3 inh; AID 652035; 10% of 1,200 active; in the data active means inhibition above about 23%
TCR-CD3 conf: TCR-CD3 interaction inhibition, confirmation; AID 652036; TAMRA-labeled TCR probe fluorescence binding assay; 48% of 1,200 active; shares compounds with TCR CD3 inh; inhibition, % at 9.4 µM
Of the large screens only hits and unclear results are named; the others gave an inactive call (follow-up assays come after a bar, where shown); ! = not active in a repeat. Hits are enriched below; roughly 2.7% of the tested compounds scored in any of these assays. Unless noted, no stated cut-off is given here; in the data, active means inhibition above about 19%; inactive means the rest.

COc1cccc(CNC(=O)[C@H]2CCCN2C(=O)[C@H]2CCCN2C(=O)c2c(F)cccc2F)c1	none (no result: HTRA1 inh)
CCOc1ccc(-n2c(O)c(/C=N/NC(=O)C3COc4ccccc4O3)c3ccccc3c2=O)cc1 (centres undefined)	TCR CD3 inh 20.3 | BSA probe FL inactive | TCR-CD3 conf 36.5
Cc1ccc2nc(-c3ccc(F)cc3)c(Cc3ccccc3C(F)(F)F)n2c1	none (no result: HTRA1 inh)
O=C(Nc1nnc(S(=O)(=O)N2CCCCC2)s1)c1cccc(Br)c1	none (no result: SIAE inh, PRMT1 FP inh, TCR CD3 inh, ABHD4 inh)
O=C(CCNC(=O)c1ccc(Br)cc1)NNC(=O)c1ccccc1O	TCR CD3 inh 23 | BSA probe FL inactive | TCR-CD3 conf 20
CC(=O)NNC(=S)NC(=O)c1ccc(C)cc1	TCR CD3 inh 23 | BSA probe FL inactive | TCR-CD3 conf 20
O=c1[nH]cc(CCCc2ccccc2)c(=O)[nH]1	none
COc1ccc(C(=O)C[C@@H]2OC[C@H](Cc3ccccc3)N2S(=O)(=O)c2ccc(C)cc2)cc1OC	none (no result: HTRA1 inh)
Cc1c(CC(=O)N[C@H](C(=O)O)C(C)C)c(=O)oc2cc3c(cc12)CCC(C)(C)O3	none
Cc1[nH]c(C)c2c(=O)n(-c3ccccc3)ncc12	TCR CD3 inh 30.8 | BSA probe FL inactive | TCR-CD3 conf inactive
CC(C)(C)S(=O)N1C[C@@H]2CC(=O)C(c3ccccc3)=C2[C@H]1CCO (some centres undefined)	none (no result: HTRA1 inh)
O=C(NC(=S)Nc1ccc(Br)cn1)c1cccs1	TCR CD3 inh 27 | BSA probe FL inactive | TCR-CD3 conf inactive
CCCN(CCC)CCN1CCN(C(=O)[C@H](CCc2ccccc2)NC(=O)[C@H]2O[C@@H](n3cnc4c(N)ncnc43)[C@H](O)[C@@H]2O)CC1	none (no result: HTRA1 inh)
O=C(Nc1cccc(S(=O)(=O)NC2=NCCC2)c1)c1cc(-c2ccco2)nc2ccccc12	TCR CD3 inh 23 | BSA probe FL inactive | TCR-CD3 conf 32
COc1cc(O)c2c(c1)OC(C)(C)CC2=O	none
Cc1csc(Nc2nc(N)c(C(=O)Nc3cc(Cl)ccc3F)o2)n1	none
CCN(CC)C(=O)CSc1ncnc2c(-c3cccs3)nsc12	TCR CD3 inh 20 | BSA probe FL inactive | TCR-CD3 conf inactive
CC(C)(C)[C@H]1CCC(=O)N([C@H](CSc2ccccc2)Cc2ccccc2)CC1	none
Cc1nnc(NC(=O)c2cc(-c3ccco3)nc3ccccc23)s1	TCR CD3 inh 19 | BSA probe FL inactive | TCR-CD3 conf 20
CC(C)NC(=O)NNC(=O)c1nn(-c2ccc(F)cc2)ccc1=O	TCR CD3 inh 20.5 | BSA probe FL inactive | TCR-CD3 conf inactive
Cc1cnc(C(=O)OCc2nc3ccsc3c(=O)[nH]2)cn1	TCR CD3 inh 28 | BSA probe FL inactive | TCR-CD3 conf inactive
CCN(CC)S(=O)(=O)c1ccc(NC(=O)C2c3ccccc3Oc3ccccc32)cc1	TCR CD3 inh 45 | BSA probe FL inactive | TCR-CD3 conf inactive
O=C(NCc1cccs1)c1ccccc1	none
O=C(Cn1nnc(-c2ccccc2)n1)N/N=C/c1cccc([N+](=O)[O-])c1O	TCR CD3 inh 38 (no result: HTRA1 inh) | BSA probe FL inactive | TCR-CD3 conf 50
O=C(C[C@H]1CC[C@H]2[C@@H](COC[C@H](O)CN2Cc2ccccc2)O1)NCCCN1CCOCC1	none (no result: HTRA1 inh)
Cc1cc(NS(=O)(=O)c2ccc(NC(=O)CSc3nnc(-c4cccnc4)n3-c3ccccc3)cc2)nc(C)n1	none (no result: TCR CD3 inh, HTRA1 inh)
Cc1ccc(S(=O)(=O)Nc2ccc(NC(=O)Nc3cccc(C(F)(F)F)c3)cc2)cc1	none
CC(C)c1cc(C(=O)O)c2ccccc2n1	TCR CD3 inh 34 | BSA probe FL inactive | TCR-CD3 conf inactive
C=CCN(CC=C)C[C@@H]1CSCCS(=O)(=O)N1	none (no result: HTRA1 inh)
CCCC(=O)Nc1nnc(SCC(=O)Nc2ccc(OCC)cc2)s1	none
COc1ccc(-c2nnc(SCC(=O)NN=Cc3c(O)ccc4ccccc34)n2-c2ccc(OC)cc2)cc1	none (no result: TCR CD3 inh, HTRA1 inh)
COc1ccc(NC(=O)C2Cc3c(-c4cccc(C(N)=O)c4)ccnc3O2)cc1 (centres undefined)	none (no result: HTRA1 inh)
COc1cccc2c(SCC(=O)N/N=C/c3ccc(O)c(O)c3)cc(C)nc12	PRMT1 FP inh 29, TCR CD3 inh 45 (no result: HTRA1 inh) | BSA probe FL inactive | TCR-CD3 conf 79
CCN(C(=S)NCCOC)c1cccc2ccccc12	none
Cc1ccc(SCc2cc(=O)[nH]c(N3CCOCC3)n2)cc1	TCR CD3 inh 19.4 | BSA probe FL inactive | TCR-CD3 conf inactive
Cc1cccc(-c2noc(CCCC(=O)N3CCOCC3)n2)c1	TCR CD3 inh 37.0 | BSA probe FL inactive | TCR-CD3 conf inactive
COCCCNC(=O)CC(C)c1ccccc1 (centres undefined)	TCR CD3 inh 110 | BSA probe FL inactive | TCR-CD3 conf inactive
O=C(Cc1c[nH]c2ccccc12)Nc1ccc(Nc2cccnc2)c(Br)c1	none (no result: HTRA1 inh)
COc1ccc(/C=N/Nc2cc(C)nc3ccc(Br)cc23)cc1	none
Cc1cccc(CCNC(=O)C2CCN(S(=O)(=O)c3ccccc3)CC2)c1	none
COc1cc(NC(=O)CN2C(=O)C(=O)N(CC(C)C)C2=O)cc(OC)c1	none
O=C(/C=C(\Nc1ccc(Cl)c(Cl)c1)c1ccccc1)c1ccccc1	none (no result: HTRA1 inh)
Oc1ccc(-c2cn3c(n2)SCC3)cc1O	TCR CD3 inh 38 | BSA probe FL inactive | TCR-CD3 conf 33
NC(=O)[C@H]1CC2(CC(c3cccc(NC(=O)COc4ccc(Cl)cc4)c3)=NO2)CN1C(=O)CC(c1ccccc1)c1ccccc1 (some centres undefined)	TCR CD3 inh 54 | BSA probe FL inactive | TCR-CD3 conf 30
COC(=O)c1cc2c(c3c4ccccc4n(S(=O)(=O)c4ccc(C)cc4)c13)C(=O)N(CC(C)C)C2	none (no result: HTRA1 inh)
CCC(C)(C)NC(=O)Cc1ccc(Cl)cc1	TCR CD3 inh 33.0 (no result: HTRA1 inh) | BSA probe FL inactive | TCR-CD3 conf inactive
CCn1c(C)nc2cc(C(=O)NNC(=S)NC(=O)c3ccc(OC)cc3)ccc21	TCR CD3 inh 35.6 | BSA probe FL inactive | TCR-CD3 conf 31.6
CCCCCc1ccc(OCCCC[n+]2ccccc2)c(CCCCC)c1	none (no result: SIAE inh, PRMT1 FP inh, TCR CD3 inh, ABHD4 inh)
COc1ccc(C(=O)NNC(=S)NC(=O)/C=C/c2cccs2)cc1	TCR CD3 inh 25 | BSA probe FL inactive | TCR-CD3 conf inactive
COc1ccc(C(=O)NNC(=S)NC(=O)c2cccc([N+](=O)[O-])c2)cc1	TCR CD3 inh 20.6 | BSA probe FL inactive | TCR-CD3 conf 28.5
O=C(Nc1ccc(F)c(Cl)c1)C1Cc2c(-c3ccc4c(c3)OCO4)ccnc2O1 (centres undefined)	TCR CD3 inh 29 (no result: HTRA1 inh) | BSA probe FL inactive | TCR-CD3 conf inactive
O=C(NNC(=O)c1ccccc1OCc1ccccc1)c1ccccc1O	TCR CD3 inh 33 | BSA probe FL inactive | TCR-CD3 conf 19
Clc1ccc2nc(CSCc3ccccc3)cn2c1	TCR CD3 inh 39 | BSA probe FL inactive | TCR-CD3 conf inactive
CCNCc1ccccc1OCc1ccccc1	none
CC1CCCCN1C(=O)CN1C(=O)c2ccccc2S1(=O)=O (centres undefined)	none

Source: PubChem (The Scripps Research Institute Molecular Screening Center)
